Laboratory results published in ChEMBL document CHEMBL2401641, “Design and synthesis of N-alkyldeoxynojirimycin derivatives with improved metabolic stability as inhibitors of BVDV and Tacaribe virus” (Bioorg Med Chem Lett, 2013).

Key:
Tacaribe virus = assay: Antiviral activity against Tacaribe virus infected in human Huh7.5 cells assessed as reduction in viral yield after 3 days by neutral-red staining-based microscopic analysis; type: functional, organism-based; conditions: Mammarenavirus tacaribeense, Huh-7, 72 h
In short: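 Huh7 cells infected with Tacaribe virus at MOI 0.01. Compounds were added immediately after virus incubation at 0.01 to 100 μM. Progeny titers were determined by standard virus yield reduction assay in Vero cells, and EC50 was derived.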

[1] = Cytotoxicity against MDBK cells by MTT assay; type: cell-based, Bos taurus; conditions: cattle
[2] = test system: Bovine viral diarrhea virus 1; assay: Antiviral activity against Bovine viral diarrhea virus infected in MDBK cells assessed as reduction in viral yield after 3 days by neutral-red staining-based microscopic analysis; type: functional, organism-based; conditions: Bovine viral diarrhea virus isolates and strains, 72 h
In short: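 BVDV titers from treated infected cultures were determined by standard virus yield reduction assay in MDBK cells, and EC50 was derived.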

[3] = Metabolic stability in mouse liver microsomes assessed as compound remaining at 2 uM after 60 mins in presence of NADPH; type: ADME, Microsome; conditions: read-out: Stability
In short: (§1)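 Liver microsomes at 0.5mg/ml incubated at 37°C with test compound at 2μM in the presence of 1mM NADPH. Percent of parent compound remaining measured at 60 min. Run by a contract lab.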

[4] = Metabolic stability in human liver microsomes assessed as compound remaining at 2 uM after 60 mins in presence of NADPH; type: ADME, Microsome; conditions: read-out: Stability; in short: as §1
[5] = Metabolic stability in rat liver microsomes assessed as compound remaining at 2 uM after 60 mins in presence of NADPH; type: ADME, Microsome; conditions: read-out: Stability; in short: as §1
[6] = Cytotoxicity against human Huh7.5 cells by MTT assay; type: cell-based, Huh-7

| Structure (SMILES) | EC50 (Tacaribe virus) [µM] | CC50 [1] [µM] | EC50 [2] [µM] | remaining at 1 h, 2 µM [3] [%] | remaining at 1 h, 2 µM [4] [%] | remaining at 1 h, 2 µM [5] [%] | CC50 [6] [µM] |
| --- | --- | --- | --- | --- | --- | --- | --- |
| CC(C)(C)S(=O)(=O)N(CCCCCCN1C[C@H](O)[C@@H](O)[C@H](O)[C@H]1CO)C1CCCCC1 | 0.4 | > 500 | 0.31 | 65.4 | 50.2 | 12.1 | > 500 |
| O=c1oc2ccccc2n1CCCCCCN1C[C@H](O)[C@@H](O)[C@H](O)[C@H]1CO | 0.4 | > 500 | 0.4 | 86.7 | 101 | 86.9 | > 500 |
| CC(C)OP(=O)(OC(C)C)N(CCCCCCN1C[C@H](O)[C@@H](O)[C@H](O)[C@H]1CO)C1CCCCC1 | 0.3 | > 500 | 3.4 |  |  |  | 310 |
| O=C1OC[C@H](c2ccccc2)N1CCCCCCN1C[C@H](O)[C@@H](O)[C@H](O)[C@H]1CO |  | > 500 | 0.8 |  |  |  |  |
| NC(=O)N(CCCCCCN1C[C@H](O)[C@@H](O)[C@H](O)[C@H]1CO)C1CCCCC1 | 100 | > 500 | 14.2 |  |  |  | > 500 |
| CS(=O)(=O)N(CCCCCCN1C[C@H](O)[C@@H](O)[C@H](O)[C@H]1CO)C1CCCCC1 | 0.7 | > 500 | 0.2 | 86.9 | 95.5 | 65.7 | > 500 |
| O=C1OC[C@@H](c2ccccc2)N1CCCCCCN1C[C@H](O)[C@@H](O)[C@H](O)[C@H]1CO |  | > 500 | 3.5 |  |  |  |  |
| CC(C)(C)C(=O)N(CCCCCCN1C[C@H](O)[C@@H](O)[C@H](O)[C@H]1CO)c1ccc(F)cc1F |  |  |  | 55.3 | 36.1 | 21.6 |  |
| O=C(c1ccccc1)N(CCCCCCN1C[C@H](O)[C@@H](O)[C@H](O)[C@H]1CO)C1CCCCC1 | 0.6 | > 500 | 0.32 | 97.4 | 82.6 | 77.4 | > 500 |
| CC(C)(C)C(=O)N(CCCCCCN1C[C@H](O)[C@@H](O)[C@H](O)[C@H]1CO)C1CCCCC1 |  | > 500 |  | 58.6 | 41.6 | 26.9 |  |
| O=S(=O)(c1ccccc1)N(CCCCCCN1C[C@H](O)[C@@H](O)[C@H](O)[C@H]1CO)C1CCCCC1 | 1.6 | 200 | 0.5 | 42.8 | 13 | 3.83 | 280 |
| O=C(c1cc(F)c(F)cc1F)N(CCCCCCN1C[C@H](O)[C@@H](O)[C@H](O)[C@H]1CO)C1CCCCC1 | 0.6 | > 500 | 0.27 |  |  |  | > 500 |
| CCCNC(=O)N(CCCCCCN1C[C@H](O)[C@@H](O)[C@H](O)[C@H]1CO)C1CCCCC1 | 25 | > 500 | 15.8 |  |  |  | > 500 |
| CC(C)(C)NC(=O)N(CCCCCCN1C[C@H](O)[C@@H](O)[C@H](O)[C@H]1CO)C1CCCCC1 | 0.74 | > 500 | 0.25 | 87.6 | 93.6 | 92.8 | > 500 |
